# Measured values taken from ChEMBL document CHEMBL4152320, “Discovery and development of novel salicylate synthase (MbtI) furanic inhibitors as antitubercular agents” (Eur J Med Chem, 2018).
# Calls of active or inactive are those of the source. No cut-off for these calls is given here.
# Assays:
# [1] = test system: Mycobacterium tuberculosis; assay: Inhibition of Mycobacterium tuberculosis salicylate synthase expressed in Escherichia coli BL21(DE3) assessed as residual activity at 100 uM using chorismic acid as substrate in presence of NADH by l-lactic dehydrogenase enzyme coupled assay relative to control
# [2] = Inhibition of Mycobacterium tuberculosis salicylate synthase expressed in Escherichia coli BL21(DE3) using chorismic acid as substrate in presence of NADH by l-lactic dehydrogenase enzyme coupled assay
# In short: (§1)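 IC50 at subsaturating chorismic acid (50 µM) via LDH-coupled NADH assay, 37 °C, 50 mM HEPES pH 8.0, 10 mM MgCl2, 10-20 µM MbtI; activity at varied inhibitor fitted to A[I] = A[0]×(1−[I]/([I]+IC50)). Aggregation controls run with BSA or Triton X-100 added (line 8 BSA, line 11 Triton).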
# [3] = test system: Mycobacterium tuberculosis; assay: Inhibition of Mycobacterium tuberculosis salicylate synthase expressed in Escherichia coli BL21(DE3) using chorismic acid as substrate in presence of DTT by l-lactic dehydrogenase enzyme coupled assay
# In short: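 IC50 with 100 µM DTT present, to probe cysteine reactivity; LDH-coupled assay at 37 °C with 50 µM chorismic acid, 50 mM HEPES pH 8.0, 0.2 mM NADH, 10 mM MgCl2, 10-20 µM MbtI; fitted to single-site IC50 equation.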
# [4] = test system: Mycobacterium tuberculosis; assay: Inhibition of Mycobacterium tuberculosis salicylate synthase expressed in Escherichia coli BL21(DE3) using chorismic acid as substrate in presence of BSA by l-lactic dehydrogenase enzyme coupled assay; in short: as §1
# [5] = test system: Mycobacterium tuberculosis; assay: Inhibition of Mycobacterium tuberculosis salicylate synthase expressed in Escherichia coli BL21(DE3) using chorismic acid as substrate in presence of Triton-X-100 by l-lactic dehydrogenase enzyme coupled assay; in short: as §1
# [6] = Competitive inhibition of Mycobacterium tuberculosis salicylate synthase expressed in Escherichia coli BL21(DE3) using varying levels of chorismic acid as substrate in presence of NADH by l-lactic dehydrogenase enzyme coupled assay
# In short: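 Ki by competitive-inhibition fit of MbtI activity across varied CHA (10-500 µM range used for kinetics) and inhibitor levels (0, 5, 10, 20, 50, 100 µM). Coupled lactate dehydrogenase assay at 37 °C: 50 mM HEPES pH 8.0, 0.2 mM NADH, 10 mM MgCl2, 3 U LDH, 10-20 µM MbtI; reactions started with CHA; triplicate.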
# [7] = test system: Mycobacterium tuberculosis; assay: Antimycobacterial activity against Mycobacterium tuberculosis H37Rv; type: functional
# In short: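 MIC99 vs M. tuberculosis H37Rv on solid medium. Single colony grown in 7H9 + 10% OADC at 37 °C to exponential phase (~10^8 CFU/mL), diluted to ~10^6 CFU/mL, about 1 µL streaked onto plates with two-fold serial compound dilutions; MIC = lowest concentration inhibiting growth; triplicate.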
Structure (SMILES),Activity [1],further results
O=C(O)c1cccc(-c2ccc([N+](=O)[O-])cc2)c1,36.8%,
C/C=C(\Oc1cccc(C(=O)O)c1O)C(=O)O,,IC50 [2]: 11.6 µM
NS(=O)(=O)c1ccc(-c2ccc(C(=O)O)o2)cc1,84.6%,
O=C(O)c1ccc(-c2ccc3nonc3c2)o1,46.8%,
O=C(O)c1ccc(-c2ccc3c(c2)COC3=O)o1,58%,
O=C(O)c1ccc(-c2ccc(C(=O)O)o2)cc1,92.4%,
O=C(O)c1ccc(-c2ccc([N+](=O)[O-])cc2Cl)o1,21.3%,IC50 [2]: 21.1 µM
O=C(O)c1ccc([N+](=O)[O-])cc1Cl,89.3%,
COc1ccc(C(=O)O)cc1OCc1ccncc1,104%,
Cc1cc(C(=O)O)c2ccc(F)cc2n1,101%,
O=C(O)c1ccc(-c2ccncc2)o1,45%,
N#Cc1ccc(-c2ccc(C(=O)O)o2)cc1,126%,
COC(=O)c1ccc(-c2ccc([N+](=O)[O-])cc2)o1,71.1%,
Cc1nc(C(C)NC(=O)c2ccoc2)sc1C(=O)O (stereo unspecified),109%,
O=C(O)c1ccc(-c2ccccc2)o1,102%,
COc1ccc([N+](=O)[O-])cc1S(=O)(=O)Nc1cccc(C(=O)O)c1,38.4%,IC50 [2]: 77.6 µM
O=C(O)c1ccc(-c2ccc(-c3nn[nH]n3)cc2)o1,104%,
O=C(O)c1ccc(-c2ccc(O)cc2)o1,96.3%,
CS(=O)(=O)c1ccc(-c2ccc(C(=O)O)o2)cc1,98.5%,
O=C(O)c1ccc(-c2cccc([N+](=O)[O-])c2)o1,50.2%,
O=C(O)c1ccc(-c2ccc([N+](=O)[O-])cc2)o1,18.2%,inhibition [3]: Active; inhibition [4]: Active; inhibition [5]: Active; Ki [6]: 5.3 µM; MIC99 [7]: 156 µM
O=C(O)c1ccc(-c2ccc(C(F)(F)F)cc2)o1,66.3%,
O=C(O)c1ccc(-c2ccccc2[N+](=O)[O-])o1,55.1%,
O=C(O)c1ccc(-c2ccccc2Cl)o1,92.4%,
